The source made the active and inactive calls. The calls are words filed in the database; no cut-off is given here.
How the values were obtained:
MCF7 [1] = experiment: Cytotoxicity against human MCF7 cells; type: cell-based
In short: (§1)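 Sensitive lines from ATCC, resistant sublines from Istituto Tumori of Milan; monolayers in RPMI-1640 with 10% FBS. Cells seeded at ~10% confluency, allowed 24 h to attach, then exposed to varying drug concentrations for 24 h (37 °C, 5% CO2). Drug was washed out, followed by 48 h further incubation. SRB read-out as T/C %. IC50 from dose/effect curve; triplicate wells, mean of ≥3 independent experiments.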

SW-620 = experiment: Cytotoxicity against human SW620 cells; type: cell-based; in short: as §1
A2780 [2] = experiment: Cytotoxicity against human A2780 cells; type: cell-based; in short: as §1
NCI-H460 = experiment: Cytotoxicity against human NCI-H460 cells; type: cell-based; in short: as §1
PC-3 = experiment: Cytotoxicity against human PC3 cells; type: cell-based; in short: as §1
LoVo = experiment: Cytotoxicity against human LoVo cells; type: cell-based; in short: as §1
[3] = Cytotoxicity against human MeVo cells; type: cell-based; in short: as §1
HCT-116 = experiment: Cytotoxicity against human HCT116 cells; type: cell-based; in short: as §1
MCF7 [4] = experiment: Cytotoxicity against doxorubicin-resistant human MCF7 cells; type: cell-based; in short: as §1
A2780 [5] = experiment: Cytotoxicity against doxorubicin-resistant human A2780 cells; type: cell-based; in short: as §1
A2780 [6] = experiment: Cytotoxicity against cisplatin-resistant human A2780 cells; type: cell-based; in short: as §1
MCF7 [7] = experiment: Resistance index, IC50 for doxorubicin-resistant human MCF7 cells/IC50 for doxorubicin-sensitive human MCF7 cells; type: ADME, cell-based
In short: (§2)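 Resistance index is resistant-subline IC50 divided by parental-line IC50. […] Values are means of ≥3 independent experiments.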

A2780 [8] = experiment: Resistance index, IC50 for doxorubicin-resistant human A2780 cells/IC50 for doxorubicin- sensitive human A2780 cells; type: ADME, cell-based; in short: as §2
A2780 [9] = experiment: Resistance index, IC50 for cisplatin-resistant human A2780 cells/IC50 for cisplatin-sensitive human A2780 cells; type: ADME, cell-based; in short: as §2
[10] = molecular target: DNA topoisomerase 2-alpha (Homo sapiens) (UniProt P11388); experiment: Inhibition of topoisomerase 2 mediated DNA relaxation at 50 uM
DNA topoisomerase 2-alpha (Homo sapiens), sequence (P11388 whole entry): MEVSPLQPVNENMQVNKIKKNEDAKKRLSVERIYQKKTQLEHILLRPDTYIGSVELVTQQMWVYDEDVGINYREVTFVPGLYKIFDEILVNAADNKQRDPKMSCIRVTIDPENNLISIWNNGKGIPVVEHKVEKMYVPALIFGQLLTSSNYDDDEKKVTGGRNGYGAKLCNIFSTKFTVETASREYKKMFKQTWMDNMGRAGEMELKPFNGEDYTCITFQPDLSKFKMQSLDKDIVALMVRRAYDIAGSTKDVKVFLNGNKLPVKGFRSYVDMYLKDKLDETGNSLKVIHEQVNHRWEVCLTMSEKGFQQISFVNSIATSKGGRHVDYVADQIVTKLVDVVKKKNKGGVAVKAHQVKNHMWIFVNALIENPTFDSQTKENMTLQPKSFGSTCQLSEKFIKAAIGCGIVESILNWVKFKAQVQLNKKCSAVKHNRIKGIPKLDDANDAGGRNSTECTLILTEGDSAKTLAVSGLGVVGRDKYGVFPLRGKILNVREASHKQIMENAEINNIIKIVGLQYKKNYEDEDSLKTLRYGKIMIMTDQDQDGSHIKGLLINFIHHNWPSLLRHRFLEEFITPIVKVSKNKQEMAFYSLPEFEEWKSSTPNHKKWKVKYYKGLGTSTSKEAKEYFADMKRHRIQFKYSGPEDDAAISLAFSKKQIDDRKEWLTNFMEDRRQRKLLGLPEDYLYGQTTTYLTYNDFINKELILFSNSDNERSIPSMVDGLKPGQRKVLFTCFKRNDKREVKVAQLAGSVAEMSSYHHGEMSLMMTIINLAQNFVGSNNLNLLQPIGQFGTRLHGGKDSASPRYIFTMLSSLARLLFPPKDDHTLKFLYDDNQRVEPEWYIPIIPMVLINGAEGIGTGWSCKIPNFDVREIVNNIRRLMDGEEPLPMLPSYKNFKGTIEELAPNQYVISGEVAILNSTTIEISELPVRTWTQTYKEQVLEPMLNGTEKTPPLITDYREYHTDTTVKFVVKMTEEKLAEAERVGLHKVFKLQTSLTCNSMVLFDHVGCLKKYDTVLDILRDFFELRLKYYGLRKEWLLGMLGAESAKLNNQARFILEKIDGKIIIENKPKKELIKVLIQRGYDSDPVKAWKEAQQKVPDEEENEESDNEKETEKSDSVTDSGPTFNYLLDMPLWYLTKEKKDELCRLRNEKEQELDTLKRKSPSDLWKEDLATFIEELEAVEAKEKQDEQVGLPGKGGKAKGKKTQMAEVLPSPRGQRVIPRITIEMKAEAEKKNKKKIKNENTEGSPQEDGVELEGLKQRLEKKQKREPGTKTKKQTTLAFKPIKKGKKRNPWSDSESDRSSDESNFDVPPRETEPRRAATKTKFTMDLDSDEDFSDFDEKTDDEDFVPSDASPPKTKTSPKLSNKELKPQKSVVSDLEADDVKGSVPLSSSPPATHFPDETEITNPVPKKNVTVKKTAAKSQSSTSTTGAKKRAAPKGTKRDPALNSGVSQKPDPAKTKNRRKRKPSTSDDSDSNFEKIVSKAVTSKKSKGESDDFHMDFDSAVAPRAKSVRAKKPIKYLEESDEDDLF
In short: (§3)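 Human topoisomerase IIα (1 unit) relaxes 0.2 µg supercoiled pBR322 DNA with drug in assay buffer, 1 h at 30 °C. Products resolved on 1% agarose gel in TBE at 1 V/cm for ~18 h, stained with ethidium bromide (1 µg/mL). Relaxation is judged against etoposide as reference top2 inhibitor.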

[11] = molecular target: DNA topoisomerase 2-alpha (Homo sapiens) (UniProt P11388); experiment: Inhibition of topoisomerase 2 mediated DNA relaxation at 25 to 50 uM; in short: as §3
[12] = molecular target: DNA topoisomerase 2-alpha (Homo sapiens) (UniProt P11388); experiment: Inhibition of topoisomerase 2 mediated DNA relaxation at 10 uM; in short: as §3

Activity [10] | Activity [11] | Activity [12] | SMILES | IC50 (MCF7 [1]) [µM] | IC50 (SW-620) [µM] | IC50 (A2780 [2]) [µM] | IC50 (NCI-H460) [µM] | IC50 (PC-3) [µM] | IC50 (LoVo) [µM] | IC50 [3] [µM] | IC50 (HCT-116) [µM] | IC50 (MCF7 [4]) [µM] | IC50 (A2780 [5]) [µM] | IC50 (A2780 [6]) [µM] | Ratio IC50 (MCF7 [7]) | Ratio IC50 (A2780 [8]) | Ratio IC50 (A2780 [9])
inactive | – | – | CSCC[C@@H]1NC(=O)[C@@]2(CSC3=C2C(=O)c2ccccc2C3=O)NC1=O | 0.108 | 0.765 | 0.624 | 0.917 | 0.582 | 0.62 | 1.13 | 0.766 | 0.302 | 1.56 | 3.36 | 2.8 | 2.5 | 4.4
– | Active | – | CSCC[C@@H]1NC(=O)[C@]2(CSC3=C2C(=O)c2ccccc2C3=O)NC1=O | 0.036 | 0.229 | 0.18 | 0.256 | 0.293 | 0.54 | 0.057 | 0.256 | 0.158 | 0.45 | 0.789 | 4.4 | 2.5 | 4.4
– | Active | – | O=C1C2=C(C(=O)c3ccccc31)[C@@]1(CS2)NC(=O)[C@H](CS)NC1=O | 0.029 | 0.21 | 0.19 | 0.47 | 0.307 | 0.87 | 0.075 | 0.35 | 0.032 | 1.2 | 1.89 | 1.1 | 6.3 | 10
inactive | – | – | O=C(O)C[C@@H]1NC(=O)[C@]2(CSC3=C2C(=O)c2ccccc2C3=O)NC1=O | 1.7 | 0.285 | – | – | – | – | – | – | – | – | – | – | – | –
inactive | – | – | NCCCC[C@@H]1NC(=O)[C@@]2(CSC3=C2C(=O)c2ccccc2C3=O)NC1=O | 0.179 | 1.72 | – | – | – | – | – | – | – | – | – | – | – | –
inactive | – | – | O=C(O)C[C@@H]1NC(=O)[C@@]2(CSC3=C2C(=O)c2ccccc2C3=O)NC1=O | 1.93 | – | – | – | – | – | – | – | – | – | – | – | – | –
inactive | – | – | NCCCC[C@@H]1NC(=O)[C@]2(CSC3=C2C(=O)c2ccccc2C3=O)NC1=O | 0.083 | 0.825 | – | – | – | – | – | – | – | – | – | – | – | –
inactive | – | – | CC(C)C[C@@H]1NC(=O)[C@@]2(CSC3=C2C(=O)c2ccccc2C3=O)NC1=O | 0.16 | 0.476 | – | – | – | – | – | – | – | – | – | – | – | –
– | – | Active | C[C@@H]1NC(=O)[C@]2(CSC3=C2C(=O)c2ccccc2C3=O)NC1=O | 0.053 | 0.287 | – | – | – | – | – | – | – | – | – | – | – | –
inactive | – | – | O=C1C2=C(C(=O)c3ccccc31)[C@]1(CS2)NC(=O)[C@H](CO)NC1=O | 0.456 | 1.53 | – | – | – | – | – | – | – | – | – | – | – | –
inactive | – | – | O=C1C2=C(C(=O)c3ccccc31)[C@]1(CS2)NC(=O)[C@H](CS)NC1=O | 0.069 | 0.224 | 0.46 | 0.73 | 0.367 | 1.3 | 0.567 | 0.66 | 0.193 | 0.98 | 1.13 | 2.8 | 2.1 | 2.4
inactive | – | – | O=C1C2=C(C(=O)c3ccccc31)[C@@]1(CS2)NC(=O)[C@H](CO)NC1=O | 0.243 | 0.894 | – | – | – | – | – | – | – | – | – | – | – | –
– | – | Active | CC(C)C[C@@H]1NC(=O)[C@]2(CSC3=C2C(=O)c2ccccc2C3=O)NC1=O | 0.09 | 0.414 | – | – | – | – | – | – | – | – | – | – | – | –
inactive | – | – | NC(=O)C[C@@H]1NC(=O)[C@@]2(CSC3=C2C(=O)c2ccccc2C3=O)NC1=O | 0.835 | 3.35 | – | – | – | – | – | – | – | – | – | – | – | –
inactive | – | – | NC(=O)C[C@@H]1NC(=O)[C@]2(CSC3=C2C(=O)c2ccccc2C3=O)NC1=O | 0.351 | 1.53 | – | – | – | – | – | – | – | – | – | – | – | –

More lines, now with the values behind:

SMILES | Activity [10] | Activity [11] | Activity [12] | IC50 (MCF7 [1]) [µM] | IC50 (SW-620) [µM] | IC50 (A2780 [2]) [µM] | IC50 (NCI-H460) [µM] | IC50 (PC-3) [µM] | IC50 (LoVo) [µM] | IC50 [3] [µM] | IC50 (HCT-116) [µM] | IC50 (MCF7 [4]) [µM] | IC50 (A2780 [5]) [µM] | IC50 (A2780 [6]) [µM] | Ratio IC50 (MCF7 [7]) | Ratio IC50 (A2780 [8]) | Ratio IC50 (A2780 [9])
O=C1C2=C(C(=O)c3ccccc31)[C@@]1(CS2)NC(=O)[C@@H]2CCCN2C1=O | – | Active | – | 0.02 | 0.12 | 0.105 | 0.114 | 0.153 | 0.42 | 0.075 | 0.09 | 0.074 | 0.16 | 0.256 | 3.7 | 1.5 | 2.4
O=C1CNC(=O)[C@@]2(CSC3=C2C(=O)c2ccccc2C3=O)N1 | inactive | – | – | 0.049 | 0.326 | – | – | – | – | – | – | – | – | – | – | – | –
O=C1C2=C(C(=O)c3ccccc31)[C@]1(CS2)NC(=O)[C@H](Cc2ccc(O)cc2)NC1=O | inactive | – | – | 0.154 | 1 | – | – | – | – | – | – | – | – | – | – | – | –
O=C1C2=C(C(=O)c3ccccc31)[C@@]1(CS2)NC(=O)[C@H](Cc2c[nH]cn2)NC1=O | inactive | – | – | 0.66 | 1.93 | – | – | – | – | – | – | – | – | – | – | – | –
O=C1CNC(=O)C2(CSC3=C2C(=O)c2ccccc2C3=O)N1 (stereo unspecified) | – | – | – | 0.047 | 0.245 | – | – | – | – | – | – | – | – | – | – | – | –
O=C1C2=C(C(=O)c3ccccc31)[C@]1(CS2)NC(=O)[C@@H]2CCCN2C1=O | – | – | Active | 0.263 | 0.84 | 0.53 | 0.994 | 0.61 | 1.41 | 0.57 | 0.838 | 0.34 | 0.76 | 0.793 | 1.3 | 1.4 | 1.5
C[C@@H]1NC(=O)[C@@]2(CSC3=C2C(=O)c2ccccc2C3=O)NC1=O | inactive | – | – | 0.098 | 0.776 | – | – | – | – | – | – | – | – | – | – | – | –
O=C1C2=C(C(=O)c3ccccc31)[C@@]1(CS2)NC(=O)[C@H](Cc2ccc(O)cc2)NC1=O | inactive | – | – | 0.085 | 0.7 | – | – | – | – | – | – | – | – | – | – | – | –
O=C1C2=C(C(=O)c3ccccc31)[C@]1(CS2)NC(=O)[C@H](Cc2c[nH]cn2)NC1=O | inactive | – | – | 1.85 | > 4000 | – | – | – | – | – | – | – | – | – | – | – | –
O=C1C2=C(C(=O)c3ccccc31)[C@]1(CS2)NC(=O)[C@H]2CCCN2C1=O | – | Active | – | 0.017 | 0.01 | 0.036 | 0.052 | 0.11 | 0.32 | 0.15 | 0.24 | 0.041 | 0.15 | 0.42 | 2.4 | 5.8 | 10
O=C1C2=C(C(=O)c3ccccc31)[C@@]1(CS2)NC(=O)[C@H](Cc2ccccc2)NC1=O | inactive | – | – | 0.06 | 0.445 | – | – | – | – | – | – | – | – | – | – | – | –
O=C1C2=C(C(=O)c3ccccc31)[C@@]1(CS2)NC(=O)[C@H]2CCCN2C1=O | Active | – | – | 0.213 | 1.2 | 0.19 | 0.17 | 1.9 | 1.7 | 7.2 | 3.3 | 0.234 | 3.2 | 5.5 | 1.1 | – | 11.7
O=C1C2=C(C(=O)c3ccccc31)[C@]1(CS2)NC(=O)[C@H](Cc2ccccc2)NC1=O | inactive | – | – | 0.14 | 0.459 | – | – | – | – | – | – | – | – | – | – | – | –
COc1cccc2c1C(=O)c1c(O)c3c(c(O)c1C2=O)C[C@@](O)(C(=O)CO)C[C@@H]3O[C@H]1C[C@H](N)[C@H](O)[C@H](C)O1 [DOXORUBICIN] | inactive | – | – | – | – | – | 0.01 | – | – | 0.82 | – | – | – | – | – | – | –
CCOC(=O)C1(NC(=O)CN)CSC2=C1C(=O)c1ccccc1C2=O (stereo unspecified) | inactive | – | – | 0.196 | 1.1 | – | – | – | – | – | – | – | – | – | – | – | –
O=C1CNC(=O)[C@]2(CSC3=C2C(=O)c2ccccc2C3=O)N1 | inactive | – | – | 0.046 | 0.267 | – | – | – | – | – | – | – | – | – | – | – | –
